Assay results pooled from the literature.
Compare with care: the assays were run in different laboratories.
NR3C1: Glucocorticoid receptor (NR3C1, Homo sapiens, UniProt P04150)
TYR: Tyrosinase (TYR, Homo sapiens, UniProt P14679)
Si: Sucrase-isomaltase, intestinal (Si, Rattus norvegicus, UniProt P23739)
Abl2: Abl2 (Mus musculus, UniProt Q4JIM5)
PIK3C3: Phosphatidylinositol 3-kinase catalytic subunit type 3 (PIK3C3, Homo sapiens, UniProt Q8NEB9)

| SMILES | target | test | system | conditions | inhibition |
| --- | --- | --- | --- | --- | --- |
| CCN(Cc1ccccc1C(F)(F)F)C(=O)C1CCN(S(=O)(=O)c2ccc3[nH]ncc3c2)CC1 | NR3C1 | ligand displacement, radioligand |  | 10 µM | 1% |
| Cc1ccc(C(C)C)cc1NC(=O)COC(=O)c1ccc(O)cc1 | TYR | enzyme activity, inhibitor |  | 50 µg/mL | 53.8% |
| O=C1OC[C@H]2OC(=O)c3cc(O)c(O)c(O)c3-c3c(O)c(O)c(O)c4c3C(=O)O[C@H]([C@H]3OC(=O)c5c-4c(O)c(O)c(O)c5[C@H]3O)[C@@H]2OC(=O)c2cc(O)c(O)c(O)c2-c2c1cc(O)c(O)c2O | Si | enzyme activity, inhibitor |  | 25 µg/mL | 25.7% |
| O=C(Nc1ccc(S(=O)(=O)N2CCC(Cl)CC2)cc1)c1ccc([N+](=O)[O-])o1 | NR3C1 | ligand displacement, radioligand |  | 10 µM | 19% |
| CCN(CC)c1ccc(C2Nc3ccc(C(=O)c4ccccc4)cc3NC3=C2C(=O)CC(C)(C)C3)cc1 (centres unmarked) | Prostaglandin E2 receptor EP3 subtype (PTGER3, Homo sapiens, UniProt P43115) | ligand displacement, radioligand |  | 10 µM | 12% |
| CNC(=O)c1cc(Oc2ccc(NC(=O)Nc3ccc(Cl)c(C(F)(F)F)c3)cc2)ccn1 | Abl2 | enzyme activity, inhibitor |  | 10 µM | 61% |
| O=C(CSc1nc2nccnc2c(=O)n1CCc1ccccc1)Nc1ccccc1 | PIK3C3 | enzyme activity, inhibitor |  | 10 µM | < 20% |
| O=C(c1ccc(F)cc1)N(Cc1ccccc1)C1CCCCC1 | NR3C1 | cell-free assay |  | 10 µM | 9% |
| O=c1c(O[C@@H]2O[C@@H](CO)[C@H](O)[C@H]2O)c(-c2ccc(O)c(O)c2)oc2cc(O)cc(O)c12 | Si | enzyme activity, inhibitor |  | 50 µg/mL | 31.5% |
| Cc1ccc(C(C)C)cc1NC(=O)COC(=O)/C=C/c1ccccc1 | TYR | enzyme activity, inhibitor |  | 50 µg/mL | 82.3% |
| O=c1c(O[C@@H]2O[C@H](CO)[C@@H](O)[C@H](O)[C@H]2O)c(-c2ccc(O)c(O)c2)oc2cc(O)cc(O)c12 | Si | enzyme activity, inhibitor |  | 25 µg/mL | 21.4% |
| Cc1ccc(Nc2nccc(N(C)c3ccc4c(C)n(C)nc4c3)n2)cc1S(N)(=O)=O | Abl2 | enzyme activity, inhibitor |  | 0.3 µM | 38% |
| O=C1N=C(N2CCCCN2)S/C1=C\c1ccc(F)cc1O | Nociceptin receptor (OPRL1, Homo sapiens, UniProt P41146) | ligand displacement, radioligand |  | 10 µM | < 10% |
| CCN(CC)CCNC(=O)c1c(C)[nH]c(/C=C2\C(=O)Nc3ccc(F)cc32)c1C | Mitogen-activated protein kinase 14 (MAPK14, Homo sapiens, UniProt Q16539) | enzyme activity, inhibitor |  | 0.3 µM | -11% |
| Cc1ccc(C(C)C)cc1NC(=O)COC(=O)/C=C/c1ccccc1O | TYR | enzyme activity, inhibitor |  | 50 µg/mL | 53.7% |
| CNc1cc(Oc2cc(C(=O)Nc3cc(N4CCN(C)CC4)cc(C(F)(F)F)c3)ccc2C)ncn1 | PAN2-PAN3 deadenylation complex subunit PAN3 (Homo sapiens, UniProt Q58A45) | target engagement in cells, inhibitor, chemoproteomics | Huh-7 | 1 µM | -39.3% |
| O=C(c1ccc(Cl)cc1)N(Cc1ccccc1)C1CCCCC1 | 5-hydroxytryptamine receptor 1A (HTR1A, Homo sapiens, UniProt P08908) | ligand displacement, radioligand |  | 10 µM | -12.4% |
| CN(C)C1CCN(CC#Cc2nn(C3CCCC3)c3nc(NCc4ccccc4)ncc23)C1 (centres unmarked) | Inhibitor of nuclear factor kappa-B kinase subunit beta (IKBKB, Homo sapiens, UniProt O14920) | enzyme activity, inhibitor, FRET |  | 0.1 µM | -1% |
| CC(C)CCn1c(SCC(=O)Nc2ccccc2C(F)(F)F)nc2nccnc2c1=O | PIK3C3 | enzyme activity, inhibitor |  | 10 µM | < 20% |
| COc1cc(NC(C)=O)c(Cl)cc1C(=O)Nc1nccs1 | NR3C1 | cell-free assay |  | 10 µM | 11% |
| COc1cc(-c2cc(-c3ccc(N4CCNCC4)cc3)cnc2C)cc(OC)c1OC | cAMP-dependent protein kinase catalytic subunit beta (PRKACB, Homo sapiens, UniProt P22694) | enzyme activity, inhibitor |  | 0.1 µM | 2% |
| Cc1ccc(C(C)C)cc1NC(=O)COC(=O)c1cc(O)cc(O)c1 | TYR | enzyme activity, inhibitor |  | 50 µg/mL | 54.6% |
| CC(CN(C)C)C(Oc1cccc2ccccc12)c1cccs1 (centres unmarked) | Norepinephrine transporter (Slc6a2, Rattus norvegicus, UniProt Q9WTR4) | ligand displacement, radioligand |  | 10 µM, cell membranes | < 70% |
| N#Cc1cc(Cn2c(N3CCCC3)nc3ccccc32)ccc1F | Alpha-2C adrenergic receptor (ADRA2C, Homo sapiens, UniProt P18825) | ligand displacement |  | 10 µM | 16.1% |
| Cc1ccc(C(C)C)cc1NC(=O)COC(=O)c1ccc(O)cc1O | TYR | enzyme activity, inhibitor |  | 50 µg/mL | 66.7% |
| Oc1cccc(Nc2nc(-c3ccc(F)cc3F)cs2)c1 | NR3C1 | cell-free assay |  | 10 µM | 21.6% |
